Laboratory results from article PMC9719863 (Molecular Metabolism, 2022).
*1 amine or outer side, *2 acyl side, *3 side chain or, on linkers, in order; H or OH if unused. Where a SMILES comes first, the peptide text is derived from it. Side-chain parts run from the residue outwards. The star is where a group is joined. γGlu = O=C(O)[C@H](CCC(=O)[*:2])N[*:1]; Palmitoyl = CCCCCCCCCCCCCCCC(=O)*

Assays:
[1] = target: T1, hGIPR (Homo sapiens, UniProt P48546); test: cAMP CRE-luciferase assay in BHK cells expressing GIPR; format: cell-based; conditions: agonist mode, without native ligand
T1 sequence (P48546 22-466): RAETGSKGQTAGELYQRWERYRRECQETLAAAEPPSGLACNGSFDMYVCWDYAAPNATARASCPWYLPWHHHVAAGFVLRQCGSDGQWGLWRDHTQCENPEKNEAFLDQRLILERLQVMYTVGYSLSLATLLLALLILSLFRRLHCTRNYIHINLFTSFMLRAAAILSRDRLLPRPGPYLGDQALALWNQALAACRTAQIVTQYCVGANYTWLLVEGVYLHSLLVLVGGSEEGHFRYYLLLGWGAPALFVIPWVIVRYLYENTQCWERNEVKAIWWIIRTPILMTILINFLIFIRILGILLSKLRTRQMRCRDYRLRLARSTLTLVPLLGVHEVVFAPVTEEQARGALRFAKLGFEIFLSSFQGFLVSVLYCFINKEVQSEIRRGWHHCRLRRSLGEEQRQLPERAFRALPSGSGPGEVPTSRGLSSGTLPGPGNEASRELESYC

[2] = target: T2, mGIPR (Mus musculus, UniProt Q0P543); test: as above; format: cell-based
T2 sequence (Q0P543 19-460): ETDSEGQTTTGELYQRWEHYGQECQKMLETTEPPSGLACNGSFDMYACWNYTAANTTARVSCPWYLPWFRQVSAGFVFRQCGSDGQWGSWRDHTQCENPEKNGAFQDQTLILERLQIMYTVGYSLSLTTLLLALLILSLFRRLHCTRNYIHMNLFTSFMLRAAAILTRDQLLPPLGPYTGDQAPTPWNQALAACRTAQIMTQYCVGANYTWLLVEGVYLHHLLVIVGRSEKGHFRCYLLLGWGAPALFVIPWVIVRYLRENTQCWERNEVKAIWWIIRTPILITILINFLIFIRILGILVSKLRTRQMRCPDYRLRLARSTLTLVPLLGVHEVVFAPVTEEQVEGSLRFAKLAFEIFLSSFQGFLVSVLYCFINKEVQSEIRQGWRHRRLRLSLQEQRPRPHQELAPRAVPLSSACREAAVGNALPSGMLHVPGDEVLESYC

[3] = target: hGLP-1R (Homo sapiens, UniProt P43220); test: cAMP CRE-luciferase assay in BHK cells expressing GLP-1R; format: cell-based
Method in brief: (§1)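 Stably transfected BHK cells carried receptor plus CRE-firefly luciferase reporter, seeded 5,000/well overnight, then DPBS-washed. 12-point dilutions in DMEM (no phenol red), 10 mM HEPES, 1% ovalbumin, 0.1% Pluronic F-68, ± EC80 native ligand (antagonist mode), 3 h, 37 °C. Luminescence read after SteadyLite, 30 min RT. EC50/IC50 by nonlinear regression of log concentration vs response; duplicate experiment.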

[4] = target: T3, mGLP-1R (Mus musculus, UniProt O35659); test: cAMP CRE-luciferase assay in BHK cells expressing GLP-1R; format: cell-based; conditions: antagonist mode, compared with hGLP-1R
T3 sequence (O35659 22-463): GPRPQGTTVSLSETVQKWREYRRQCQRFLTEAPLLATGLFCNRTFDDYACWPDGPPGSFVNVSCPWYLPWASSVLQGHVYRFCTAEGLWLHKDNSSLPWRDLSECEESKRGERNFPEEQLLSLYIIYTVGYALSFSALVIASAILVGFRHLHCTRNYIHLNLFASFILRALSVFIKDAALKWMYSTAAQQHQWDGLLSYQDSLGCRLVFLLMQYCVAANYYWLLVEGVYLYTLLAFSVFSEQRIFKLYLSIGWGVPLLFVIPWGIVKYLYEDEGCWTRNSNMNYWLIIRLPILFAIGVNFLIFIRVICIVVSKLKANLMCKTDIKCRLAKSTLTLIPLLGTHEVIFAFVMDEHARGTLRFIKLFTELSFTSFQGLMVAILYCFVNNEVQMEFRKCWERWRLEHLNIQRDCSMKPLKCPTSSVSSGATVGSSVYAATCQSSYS
Method in brief: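 Stably transfected BHK cells with receptor and CRE-firefly luciferase reporter, 5,000 cells/well, incubated overnight and washed in DPBS. Exposed 3 h at 37 °C to a 12-point serial dilution of test compound with EC80 native ligand, in DMEM (no phenol red) with 10 mM HEPES, 1% ovalbumin, 0.1% Pluronic F-68.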

[5] = target: hGcgR (Homo sapiens, UniProt P47871); test: cAMP CRE-luciferase assay in BHK cells expressing glucagon receptor; format: cell-based
Method in brief: as §1

[6] = target: mGcgR (Mus musculus, UniProt Q61606); test: as above; format: cell-based
Method in brief: as §1

[7] = Pharmacokinetic; format: in vivo; conditions: male, C57BL/6 J, mouse, plasma, sc, 500 nmol/kg
Method in brief: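 Male C57BL/6J mice fed 58% fat, high-sugar diet ≥16 weeks (61–74 g) received one SC dose of 500 nmol/kg, n = 4. Plasma sampled 5 min to 72 h, methanol-precipitated (14-fold), centrifuged, diluted 3-fold in 0.1% formic acid, and quantified by LC-MS selected ion monitoring against plasma standards (0.5–4000 nM). Parameters derived noncompartmentally with sparse sampling.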

[8] = system: DIO mice; test: Intraperitoneal glucose tolerance test; format: in vivo, mouse; conditions: IPGTT (Figure 6C,D) and oral glucose tolerance test (Supplemental figure 3)
Method in brief: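 Male C57BL/6J mice on 58% fat, high-sugar diet for ≥16 weeks, fasted 6 h. Antagonist (500 or 1500 nmol/kg) injected 2 h before glucose; semaglutide 2 nmol/kg injected 1 h before. Glucose 2.5 g/kg (20% solution) given i.p. or by oral gavage. Tail-vein glucose measured from baseline.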

[9] = system: DIO mice; test: Oral glucose tolerance test; format: in vivo, mouse; conditions: high dose (1500 nmol/kg) SC prior to oral gavage of glucose 2.5 g/kg, n = 8 per group
Method in brief: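 DIO male C57BL/6J mice (58% fat, high-sugar diet ≥16 weeks), fasted 6 h with water available. Antagonist injected 2 h before oral gavage of 2.5 g/kg glucose (20% solution). Tail-vein blood glucose measured from baseline; glucose integrated AUC derived.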

[10] = system: DIO male C57BL/6 J mice; test: Chronic once-daily dosing study on body weight in DIO mice; format: in vivo, mouse; conditions: for Percent change in body weight: 27-28 d, n = 8
Method in brief: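 DIO male C57BL/6J mice (58% fat, high-sugar diet, ~12 weeks; >55 g) housed 4/cage at 22 °C on a 12 h light–dark cycle. Groups of n = 8 were normalized for body weight. Test compound was given SC once daily in the light cycle for 28 days, in pH 7.4 vehicle (0.05% polysorbate-80, 50 mM sodium phosphate, 70 mM NaCl). Body weight was taken every other day before dosing, as % change from initial.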

[11] = system: intact human islets; test: Human islet perifusion, insulin secretion; format: cell-based; conditions: islets from two human donors, 7 1 uM, 4 technical replicates per donor
Method in brief: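 Islets from human donors (purity ≥80%) recovered overnight in RPMI with 6.7 mM glucose and 10% FBS, then used within 4 days. 75 handpicked islets per chamber in KRPH buffer (2.7 mM glucose, pH 7.4). Equilibrated 48 min (1% then 0.1% BSA), then perifused in intervals with 1 uM antagonist in KRPH + 0.1% BSA. Insulin measured by Lumit immunoassay.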

[12] = system: DIO mice; conditions: with the GLP-1R agonist liraglutide; cited from earlier work

hGLP-1R, sequence (P43220 24-463): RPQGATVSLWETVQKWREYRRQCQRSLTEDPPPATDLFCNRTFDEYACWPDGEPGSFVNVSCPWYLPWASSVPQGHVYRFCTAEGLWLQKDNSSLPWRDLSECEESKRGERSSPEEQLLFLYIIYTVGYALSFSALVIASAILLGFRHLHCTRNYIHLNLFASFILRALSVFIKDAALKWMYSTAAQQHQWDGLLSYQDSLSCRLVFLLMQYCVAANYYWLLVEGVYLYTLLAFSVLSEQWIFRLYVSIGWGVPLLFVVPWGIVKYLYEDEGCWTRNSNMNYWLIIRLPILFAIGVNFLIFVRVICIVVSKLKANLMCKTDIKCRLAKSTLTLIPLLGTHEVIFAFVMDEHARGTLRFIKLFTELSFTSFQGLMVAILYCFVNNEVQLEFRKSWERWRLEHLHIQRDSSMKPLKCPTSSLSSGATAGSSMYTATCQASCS
mGcgR, sequence (Q61606 27-485): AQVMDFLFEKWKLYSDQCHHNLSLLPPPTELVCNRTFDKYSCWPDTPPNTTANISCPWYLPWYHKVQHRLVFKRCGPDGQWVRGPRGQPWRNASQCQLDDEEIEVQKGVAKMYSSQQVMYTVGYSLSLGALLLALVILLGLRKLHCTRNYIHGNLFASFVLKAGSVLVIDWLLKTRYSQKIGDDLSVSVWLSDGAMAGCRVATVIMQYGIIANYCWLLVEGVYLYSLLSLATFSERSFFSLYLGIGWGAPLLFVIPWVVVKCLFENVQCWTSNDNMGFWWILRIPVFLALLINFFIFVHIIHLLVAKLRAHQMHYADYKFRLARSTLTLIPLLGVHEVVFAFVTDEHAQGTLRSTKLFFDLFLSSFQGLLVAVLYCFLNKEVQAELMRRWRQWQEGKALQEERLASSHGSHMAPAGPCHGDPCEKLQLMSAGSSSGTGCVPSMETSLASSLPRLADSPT
hGcgR, sequence (P47871 26-477): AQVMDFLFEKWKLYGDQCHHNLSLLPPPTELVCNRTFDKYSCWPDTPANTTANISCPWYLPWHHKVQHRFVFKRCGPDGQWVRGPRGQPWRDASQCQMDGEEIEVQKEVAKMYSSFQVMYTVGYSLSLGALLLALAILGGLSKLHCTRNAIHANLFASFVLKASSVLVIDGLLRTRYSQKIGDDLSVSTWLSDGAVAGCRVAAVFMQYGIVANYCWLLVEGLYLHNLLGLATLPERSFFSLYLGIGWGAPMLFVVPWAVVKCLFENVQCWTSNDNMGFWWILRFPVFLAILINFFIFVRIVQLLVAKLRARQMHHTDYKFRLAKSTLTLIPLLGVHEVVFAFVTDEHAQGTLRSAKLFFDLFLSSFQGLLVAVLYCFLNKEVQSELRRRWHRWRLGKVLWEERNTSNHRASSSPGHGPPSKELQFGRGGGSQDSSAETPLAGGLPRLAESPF

SMILES	Agonism at the hGIPR (cAMP production by peptide alone) [1]	Agonism at the mGIPR (cAMP production by peptide alone) ([2]; agonist mode, without native ligand)	Agonism at hGLP-1R (maximal) ([3]; agonist mode, Figure 3C)	% inhibition of native GLP-1 action, hGLP-1R ([3]; antagonist mode)	Antagonism at mGLP-1R [4]	EC50 [5]	EC50 [6]	Antagonism at mGcgR ([6]; antagonist mode vs glucagon)	half-life [7]	Effect on semaglutide mediated reductions in blood glucose [8]	Glucose control in OGTT (endogenous incretin action) [9]	Glucose iAUC in IPGTT on day 26, high dose ([10]; 7 alone 1500 nmol/kg/d, 24 h after compound injection)	Percent change in body weight ([10]; 7 at 500 nmol/kg/d SC once daily)	Percent change in body weight ([10]; 7 at 1500 nmol/kg/d SC once daily)	Fasted insulin ([10]; 6 h fast on day 27 of treatment, plasma)	Glucose control in IPGTT on day 26 ([10]; 24 h after compound injection, semaglutide 2 nmol/kg/d, semaglutide plus 7, 7 alone 500 nmol/kg/d)	Insulin secretion in response to GIPR antagonist alone (high glucose) [11]	Fold less potent at mGIPR than 7 in vitro ([2]; 13 compared with 7)	AUC [7]	Weight loss when co-administrated with liraglutide [12]
CCCCCCCCCCCCCCCC(=O)N[C@@H](CCC(=O)NCCCC[C@H](NC(=O)[C@H](Cc1ccc(O)cc1)NC(=O)[C@H](CC(=O)O)NC(=O)[C@H](CO)NC(=O)[C@@H](NC(=O)[C@H](Cc1ccccc1)NC(=O)[C@@H](NC(C)=O)[C@@H](C)O)[C@@H](C)CC)C(=O)N[C@H](C(=O)N[C@@H](C)C(=O)N[C@@H](CC(C)C)C(=O)N[C@@H](CC(=O)O)C(=O)N[C@@H](CCCCN)C(=O)N[C@H](C(=O)N[C@@H](CCCNC(=N)N)C(=O)N[C@@H](CCC(N)=O)C(=O)N[C@@H](CCC(N)=O)C(=O)N[C@@H](CCC(=O)O)C(=O)N[C@@H](Cc1ccccc1)C(=O)N[C@H](C(=O)N[C@@H](CC(N)=O)C(=O)N[C@@H](Cc1c[nH]c2ccccc12)C(=O)N[C@@H](CC(C)C)C(=O)N[C@@H](CC(C)C)C(=O)N[C@@H](C)C(=O)N[C@@H](CCC(N)=O)C(=O)N[C@@H](CCCCN)C(=O)NCC(=O)O)C(C)C)[C@@H](C)CC)[C@@H](C)CC)C(=O)O [Peptide 7, [Nα-Ac, L14, R18, E21] hGIP(5–31)-K11 (γE-C16)]	negligible cAMP production as agonists	negligible cAMP production as agonists	≤ 20%	68%	less antagonism at the mGLP-1R relative to hGLP-1R	> 12 µM	> 7 µM	no antagonism	507 min	did not affect semaglutide mediated reductions in blood glucose	worsened glucose control	numeric but insignificant lowering of glucose iAUC	+2.57%	−2.88%	did not modify reduction in fasting insulin levels seen with semaglutide treatment	significantly improved glucose control compared to controls	modest and transient, statistically insignificant rise in insulin secretion	–	–	–
CCCCCCCCCCCCCCCC(=O)N[C@@H](CCC(=O)N[C@@H](CCC(=O)NCCCC[C@H](NC(=O)[C@H](CC(=O)O)NC(=O)[C@H](CO)NC(=O)[C@@H](NC(=O)[C@H](Cc1ccccc1)NC(=O)[C@@H](NC(C)=O)[C@@H](C)O)[C@@H](C)CC)C(=O)N[C@@H](CO)C(=O)N[C@H](C(=O)N[C@@H](C)C(=O)N[C@@H](CC(C)C)C(=O)N[C@@H](CC(=O)O)C(=O)N[C@@H](CCCCN)C(=O)N[C@H](C(=O)N[C@@H](CCCNC(=N)N)C(=O)N[C@@H](CCC(N)=O)C(=O)N[C@@H](CCC(N)=O)C(=O)N[C@@H](CCC(=O)O)C(=O)N[C@@H](Cc1ccccc1)C(=O)N[C@H](C(=O)N[C@@H](CC(N)=O)C(=O)N[C@@H](Cc1c[nH]c2ccccc12)C(=O)N[C@@H](CC(C)C)C(=O)N[C@@H](CC(C)C)C(=O)N[C@@H](C)C(=O)N[C@@H](CCC(N)=O)C(=O)N[C@@H](CCCCN)C(=O)NCC(=O)N[C@@H](CCCCN)C(=O)N[C@@H](CCCCN)C(=O)N[C@@H](CC(N)=O)C(=O)N[C@@H](CC(=O)O)C(=O)N[C@@H](Cc1c[nH]c2ccccc12)C(=O)N[C@@H](CCCCN)C(=O)N[C@@H](Cc1c[nH]cn1)C(=O)N[C@@H](CC(N)=O)C(=O)N[C@H](C(=O)N[C@H](C(=O)N[C@@H](CCC(N)=O)C(N)=O)[C@@H](C)O)[C@@H](C)CC)C(C)C)[C@@H](C)CC)[C@@H](C)CC)C(=O)O)C(=O)O [Peptide 13, [N^α-Ac, L14, R18, E21] hGIP(5–42)-K10 (γEγE-C16)] (Ac-TFISDK([γGlu-γGlu-Palmitoyl])SIALDKIRQQEFVNWLLAQKGKKNDWKHNITQ-NH2)	–	–	–	–	–	–	–	–	67.2 min	–	–	–	–	–	–	–	–	~5 fold	21.1 µM·h	did not improve weight loss
